Experimental data published in ChEMBL document CHEMBL1811829, “Discovery of selective indole-based prostaglandin D₂ receptor antagonist” (Bioorg Med Chem, 2011).

Experiments:
[1] = target: T1, Prostaglandin D2 receptor (Mus musculus, UniProt P70263); test: Displacement of [3H]-PGD2 from mouse DP receptor expressed in CHO cells after 20 mins by liquid scintillation counting; assay type: cell-based
T1 sequence (P70263 whole entry): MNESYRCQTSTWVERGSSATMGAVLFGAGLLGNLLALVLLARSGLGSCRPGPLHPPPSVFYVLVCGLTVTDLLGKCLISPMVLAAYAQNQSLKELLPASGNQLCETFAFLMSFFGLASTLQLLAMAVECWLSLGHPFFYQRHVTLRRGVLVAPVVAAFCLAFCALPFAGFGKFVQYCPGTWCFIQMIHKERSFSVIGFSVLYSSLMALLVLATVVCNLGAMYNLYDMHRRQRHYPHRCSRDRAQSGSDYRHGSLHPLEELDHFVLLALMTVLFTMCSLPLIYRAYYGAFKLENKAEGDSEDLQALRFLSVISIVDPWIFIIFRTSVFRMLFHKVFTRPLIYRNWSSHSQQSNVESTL
In short: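 Membranes from CHO cells stably expressing mDP were incubated with 2.5 nM [³H]PGD₂ and compounds at various concentrations. Buffer was 25 mM HEPES–NaOH pH 7.4 with 1 mM EDTA, 5 mM MgCl₂ and 10 mM MnCl₂, for 20 min at room temperature. Samples were filtered on GF/B and washed with Tris–HCl pH 7.4, NaCl, 0.01% BSA. Filters were dried 60 min at 60 °C and read by scintillation counting. Nonspecific binding was set with excess unlabeled PGD₂.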

Prostacyclin receptor = Prostacyclin receptor (Homo sapiens, UniProt P43119); test: Displacement of [3H]-Iloprost from human IP receptor expressed in CHO cells after 30 mins by liquid scintillation counting; assay type: cell-based
Sequence of Prostacyclin receptor (P43119 whole entry): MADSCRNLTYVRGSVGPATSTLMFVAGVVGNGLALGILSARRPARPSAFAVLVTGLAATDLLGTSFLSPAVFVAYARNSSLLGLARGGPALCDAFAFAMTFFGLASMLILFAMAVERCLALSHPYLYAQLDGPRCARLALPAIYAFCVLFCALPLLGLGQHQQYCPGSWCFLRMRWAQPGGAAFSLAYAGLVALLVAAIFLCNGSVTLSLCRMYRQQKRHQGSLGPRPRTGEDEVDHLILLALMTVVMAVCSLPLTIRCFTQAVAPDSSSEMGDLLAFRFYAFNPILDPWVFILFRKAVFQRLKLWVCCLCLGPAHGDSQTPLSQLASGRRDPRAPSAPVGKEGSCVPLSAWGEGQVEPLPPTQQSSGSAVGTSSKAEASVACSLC
In short: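 Membranes from CHO cells expressing hIP were incubated with 5.0 nM [³H]Iloprost and compounds at various concentrations. Buffer was 50 mM Tris–HCl pH 7.5 with 1 mM EDTA and 10 mM MgCl₂, for 30 min at room temperature. Samples were filtered on GF/B, washed with 10 mM Tris–HCl/100 mM NaCl pH 7.5, dried 60 min at 60 °C and scintillation counted.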

[2] = target: Prostaglandin F2-alpha receptor (Mus musculus, UniProt P43117); test: Displacement of [3H]-PGF2-alpha from mouse FP receptor expressed in CHO cells after 60 mins by liquid scintillation counting; assay type: cell-based
Sequence of Prostaglandin F2-alpha receptor (P43117 whole entry): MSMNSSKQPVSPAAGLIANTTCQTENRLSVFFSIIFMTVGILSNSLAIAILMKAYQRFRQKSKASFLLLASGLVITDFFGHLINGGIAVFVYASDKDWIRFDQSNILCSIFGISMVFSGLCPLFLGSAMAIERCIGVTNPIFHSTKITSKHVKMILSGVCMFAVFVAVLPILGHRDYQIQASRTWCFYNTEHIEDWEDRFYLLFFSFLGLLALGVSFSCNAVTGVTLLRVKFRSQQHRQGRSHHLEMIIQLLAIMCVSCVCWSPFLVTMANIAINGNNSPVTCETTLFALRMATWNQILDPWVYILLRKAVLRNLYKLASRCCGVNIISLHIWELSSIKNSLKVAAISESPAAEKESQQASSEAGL
In short: (§1)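 Membranes from CHO cells stably expressing mEP1, mEP2, mEP3a, mEP4 or mFP were used. The radioligand was 2.5 nM [³H]PGE₂ for EP receptors and 2.5 nM [³H]PGF2α for FP. Buffer was 10 mM KH₂PO₄–KOH pH 6.0 with 1 mM EDTA, 10 mM MgCl₂ and 100 mM NaCl. Incubation was at room temperature, 20 min for mEP1 and 60 min for the others. Samples were filtered on GF/B, washed with phosphate/NaCl pH 6.0, dried 60 min at 60 °C and scintillation counted.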

[3] = target: Prostaglandin E2 receptor EP2 subtype (Mus musculus, UniProt Q62053); test: Displacement of [3H]-PGE2 from mouse EP2 receptor expressed in CHO cells after 60 mins by liquid scintillation counting; assay type: cell-based; in short: as §1
Sequence of Prostaglandin E2 receptor EP2 subtype (Q62053 whole entry): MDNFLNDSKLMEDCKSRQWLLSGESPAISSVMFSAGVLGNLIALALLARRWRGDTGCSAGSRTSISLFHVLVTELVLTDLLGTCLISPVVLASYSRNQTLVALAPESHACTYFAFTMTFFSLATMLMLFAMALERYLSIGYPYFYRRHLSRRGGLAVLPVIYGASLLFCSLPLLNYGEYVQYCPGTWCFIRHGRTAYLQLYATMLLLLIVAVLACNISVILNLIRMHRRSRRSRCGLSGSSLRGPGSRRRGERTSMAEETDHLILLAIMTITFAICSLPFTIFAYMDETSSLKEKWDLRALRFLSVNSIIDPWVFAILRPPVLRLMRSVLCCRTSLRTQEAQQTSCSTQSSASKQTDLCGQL

[4] = target: T2, Prostaglandin E2 receptor EP1 subtype (Mus musculus, UniProt P35375); test: Displacement of [3H]-PGE2 from mouse EP1 receptor expressed in CHO cells after 20 mins by liquid scintillation counting; assay type: cell-based; in short: as §1
T2 sequence (P35375 whole entry): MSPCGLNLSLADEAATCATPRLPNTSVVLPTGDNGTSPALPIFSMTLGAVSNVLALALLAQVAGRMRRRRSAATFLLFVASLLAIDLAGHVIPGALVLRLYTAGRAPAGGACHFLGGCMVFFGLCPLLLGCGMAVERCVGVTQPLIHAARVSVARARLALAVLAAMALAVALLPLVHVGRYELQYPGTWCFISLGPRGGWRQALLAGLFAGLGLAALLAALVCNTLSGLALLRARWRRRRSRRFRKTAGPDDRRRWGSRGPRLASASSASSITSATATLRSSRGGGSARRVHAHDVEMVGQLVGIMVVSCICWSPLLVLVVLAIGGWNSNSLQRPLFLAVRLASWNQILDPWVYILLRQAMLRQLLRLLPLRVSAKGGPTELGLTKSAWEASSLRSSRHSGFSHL

[5] = target: T3, Prostaglandin E2 receptor EP3 subtype (Mus musculus, UniProt P30557); test: Displacement of [3H]-PGE2 from mouse EP3 receptor expressed in CHO cells after 60 mins by liquid scintillation counting; assay type: cell-based; in short: as §1
T3 sequence (P30557 whole entry): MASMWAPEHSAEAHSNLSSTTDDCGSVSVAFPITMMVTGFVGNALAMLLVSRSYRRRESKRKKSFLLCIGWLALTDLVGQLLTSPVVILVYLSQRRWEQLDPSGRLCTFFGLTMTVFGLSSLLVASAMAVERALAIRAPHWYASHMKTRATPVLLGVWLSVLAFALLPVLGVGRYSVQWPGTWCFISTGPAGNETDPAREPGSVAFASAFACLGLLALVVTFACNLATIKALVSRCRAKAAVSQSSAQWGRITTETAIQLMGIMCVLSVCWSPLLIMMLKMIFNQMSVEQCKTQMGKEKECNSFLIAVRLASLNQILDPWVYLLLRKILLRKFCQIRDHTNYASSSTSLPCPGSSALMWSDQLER

[6] = target: Prostaglandin E2 receptor EP4 subtype (Mus musculus, UniProt P32240); test: Displacement of [3H]-PGE2 from mouse EP4 receptor expressed in CHO cells after 60 mins by liquid scintillation counting; assay type: cell-based; in short: as §1
Sequence of Prostaglandin E2 receptor EP4 subtype (P32240 whole entry): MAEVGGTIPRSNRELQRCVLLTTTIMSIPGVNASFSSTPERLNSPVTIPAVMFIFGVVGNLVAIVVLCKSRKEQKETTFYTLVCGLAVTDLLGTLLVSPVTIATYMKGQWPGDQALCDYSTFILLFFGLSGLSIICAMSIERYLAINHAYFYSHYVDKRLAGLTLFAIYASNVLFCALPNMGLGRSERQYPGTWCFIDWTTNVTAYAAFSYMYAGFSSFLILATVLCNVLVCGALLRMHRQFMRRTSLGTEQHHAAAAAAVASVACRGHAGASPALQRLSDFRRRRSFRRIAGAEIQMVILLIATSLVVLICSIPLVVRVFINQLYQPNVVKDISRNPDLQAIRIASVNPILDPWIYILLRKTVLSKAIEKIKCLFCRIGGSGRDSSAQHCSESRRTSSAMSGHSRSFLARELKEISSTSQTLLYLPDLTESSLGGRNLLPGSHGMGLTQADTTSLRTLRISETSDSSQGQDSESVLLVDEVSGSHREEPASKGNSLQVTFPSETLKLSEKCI

Thromboxane A2 receptor = target: T4, Thromboxane A2 receptor (Homo sapiens, UniProt P21731); test: Displacement of [3H]-SQ29548 from human TP receptor expressed in CHO cells after 30 mins by liquid scintillation counting; assay type: cell-based
T4 sequence (P21731 whole entry): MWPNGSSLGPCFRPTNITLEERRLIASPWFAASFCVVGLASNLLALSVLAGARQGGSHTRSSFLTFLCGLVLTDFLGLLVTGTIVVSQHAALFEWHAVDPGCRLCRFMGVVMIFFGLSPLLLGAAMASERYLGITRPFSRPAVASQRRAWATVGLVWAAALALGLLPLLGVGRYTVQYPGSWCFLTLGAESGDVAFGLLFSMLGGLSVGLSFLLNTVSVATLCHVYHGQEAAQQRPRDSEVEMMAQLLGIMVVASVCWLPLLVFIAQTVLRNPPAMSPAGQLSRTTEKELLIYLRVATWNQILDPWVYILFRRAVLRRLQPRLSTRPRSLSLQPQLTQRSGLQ
In short: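 Membranes from CHO cells expressing hTP were incubated with 5.0 nM [³H]-SQ29548 and compounds at various concentrations. Buffer was 10 mM Tris–HCl pH 7.5 with 100 mM NaCl, for 30 min at room temperature. Samples were filtered on GF/B, washed with the same buffer, dried 60 min at 60 °C and scintillation counted. Nonspecific binding was set with excess unlabeled SQ29548.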

[7] = target: T1, Prostaglandin D2 receptor; test: Antagonist activity at mouse DP receptor expressed in CHO cells assessed as inhibition of PGD2-induced cAMP accumulation after 10 mins by enzyme immunoassay in the presence of 0.1% BSA; assay type: functional, cell-based
In short: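 CHO cells stably expressing mDP were seeded at 1 × 10⁵ cells/well and grown 2 days. They were preincubated about 10 min at 37 °C in MEM with Diclofenac, then given assay medium (MEM, 0.1% BSA, 1 mM IBMX, Diclofenac). Test compound at various concentrations plus 10 nM PGD₂ was added for 10 min at 37 °C. The reaction was stopped with ice-cold 10% TCA and TCA was extracted. cAMP was measured by EIA. IC50 came from cAMP relative to the PGD₂-only maximum.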

| Ki [1] | Ki (Prostacyclin receptor) | Ki [2] | Ki [3] | Ki [4] | Ki [5] | Ki [6] | Ki (Thromboxane A2 receptor) | IC50 [7] | SMILES |
| --- | --- | --- | --- | --- | --- | --- | --- | --- | --- |
| 7.7 nM | 200 nM | 2100 nM | 210 nM | > 10 µM | 1700 nM | > 10 µM | > 10 µM |  | Cc1c(CC(=O)O)c2ccccc2n1C(=O)c1ccc(OC[C@@H]2CN(C)c3ccccc3O2)cc1 |
| 29 nM | 49 nM | 2200 nM | 330 nM | > 10 µM | > 10000 nM | > 10 µM |  | 3.1 nM | Cc1c(CC(=O)O)c2cc(Cl)ccc2n1C(=O)c1ccc(OC[C@@H]2CN(C)c3ccccc3O2)cc1 |
| 9.9 nM | 1000 nM |  | 310 nM | > 10 µM | 2500 nM | 3 µM |  |  | COc1ccc2c(c1)c(CC(=O)O)c(C)n2C(=O)c1ccc(OC[C@@H]2CN(C)c3ccccc3O2)cc1 |
| 140 nM | 72 nM |  |  |  |  |  |  |  | Cc1cc(C(=O)n2c(C)c(CC(=O)O)c3ccccc32)ccc1OC[C@@H]1CN(C)c2ccccc2O1 |
| 380 nM | 91 nM |  |  |  |  |  |  |  | Cc1c(CC(=O)O)c2ccccc2n1C(=O)c1ccc(OC[C@@H]2CN(C)c3ccccc3O2)c(Cl)c1 |
| 240 nM | 210 nM |  |  |  |  |  |  |  | Cc1c(CC(=O)O)c2ccccc2n1C(=O)c1ccc(OC[C@@H]2CN(C)c3ccccc3O2)c(F)c1 |
| 380 nM | 98 nM |  |  |  |  |  |  |  | Cc1c(OC[C@@H]2CN(C)c3ccccc3O2)ccc(C(=O)n2c(C)c(CC(=O)O)c3ccccc32)c1C |
| 3.8 nM | 320 nM |  |  |  |  |  |  | 0.7 nM | Cc1c(CC(=O)O)c2cc(F)ccc2n1C(=O)c1ccc(OC[C@@H]2CN(C)c3ccccc3O2)cc1F |
|  | 1500 nM |  |  |  |  |  |  | 68 nM | COc1cc(C(=O)n2c(C)c(CC(=O)O)c3cc(F)ccc32)ccc1OC[C@@H]1CN(C)c2ccccc2O1 |
|  | 230 nM |  |  |  |  |  |  | 32 nM | Cc1c(OC[C@@H]2CN(C)c3ccccc3O2)ccc(C(=O)n2c(C)c(CC(=O)O)c3cc(F)ccc32)c1C |
| 7.1 nM | 280 nM |  |  |  |  |  |  | 7 nM | Cc1cc(OC[C@@H]2Cc3ccccc3O2)ccc1C(=O)n1c(C)c(CC(=O)O)c2ccccc21 |
|  | 3000 nM |  |  |  |  |  |  | 43 nM | Cc1cc(OCC2Oc3ccccc3O2)ccc1C(=O)n1c(C)c(CC(=O)O)c2ccccc21 |
| 5.4 nM | 520 nM |  |  |  |  |  |  | 1.8 nM | Cc1cc(OC[C@@H]2COc3ccc(F)cc32)ccc1C(=O)n1c(C)c(CC(=O)O)c2ccccc21 |
| > 10000 nM |  |  | > 10000 nM | > 10 µM | > 10000 nM | > 10 µM |  |  | COc1ccc2c(c1)c(CC(=O)O)c(C)n2C(=O)c1ccc(Cl)cc1 [INDOMETHACIN] |

The next lines start with the molecule.

| SMILES | Ki [1] | Ki (Prostacyclin receptor) | Ki [2] | Ki [3] | Ki [4] | Ki [5] | Ki [6] | Ki (Thromboxane A2 receptor) | IC50 [7] |
| --- | --- | --- | --- | --- | --- | --- | --- | --- | --- |
| Cc1c(CC(=O)O)c2ccccc2n1C(=O)c1ccc(OC[C@@H]2CN(C)c3ccccc3O2)cc1F | 3.8 nM | 110 nM |  |  |  |  |  |  | 2.5 nM |
| COc1cc(C(=O)n2c(C)c(CC(=O)O)c3ccccc32)ccc1OC[C@@H]1CN(C)c2ccccc2O1 | 340 nM | 430 nM |  |  |  |  |  |  |  |
| Cc1cc(C(=O)n2c(C)c(CC(=O)O)c3ccccc32)c(C)cc1OC[C@@H]1CN(C)c2ccccc2O1 | 360 nM | 94 nM |  |  |  |  |  |  |  |
| Cc1cc(OC[C@@H]2CN(C)c3ccccc3O2)ccc1C(=O)n1c(C)c(CC(=O)O)c2cc(F)ccc21 | 2.7 nM | 130 nM |  |  |  |  |  |  | 3.2 nM |
| Cc1cc(C(=O)n2c(C)c(CC(=O)O)c3cc(F)ccc32)ccc1OC[C@@H]1CN(C)c2ccccc2O1 | 59 nM | 160 nM |  |  |  |  |  |  | 42 nM |
| Cc1cc(C(=O)n2c(C)c(CC(=O)O)c3cc(F)ccc32)c(C)cc1OC[C@@H]1CN(C)c2ccccc2O1 | 14 nM | 93 nM |  |  |  |  |  |  | 2.8 nM |
| Cc1cc(OC[C@@H]2COc3ccccc3O2)ccc1C(=O)n1c(C)c(CC(=O)O)c2ccccc21 | 22 nM | 570 nM |  |  |  |  |  |  | 3.8 nM |
| Cc1cc(OC[C@@H]2COc3ccccc32)ccc1C(=O)n1c(C)c(CC(=O)O)c2ccccc21 | 43 nM | 2100 nM |  |  |  |  |  |  | 72 nM |
| Cc1cc(OCC2Cc3ccccc3N2C)ccc1C(=O)n1c(C)c(CC(=O)O)c2ccccc21 (configuration not stated) |  | > 10000 nM |  |  |  |  |  |  | 6.2 nM |
| CCN1c2ccccc2CC1COc1ccc(C(=O)n2c(C)c(CC(=O)O)c3ccccc32)c(C)c1 (configuration not stated) | 22 nM | 5100 nM |  |  |  |  |  |  | 3.1 nM |
